Experimental data: ChEMBL document CHEMBL3525995, “CYP3A-mediated generation of aldehyde and hydrazine in atazanavir metabolism” (Drug Metab Dispos, 2011)
Each block holds one compound with its values, some of them ahead of it.

How the values were obtained:
[1] = Drug level in wild type mouse urine treated with 50 mg/kg, po atazanavir by LC-MS/MS analysis; assay type: ADME, organism-based; design: dose 50 mg/kg, dosed compound name Azazanavir, route oral; settings: in vivo
Method in brief: (§1)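 Wild-type mice (n = 4) got a single oral 50 mg/kg dose and were housed individually in metabolic cages for 18 h, with urine and feces collected. Urine was diluted 1:4 in 50% acetonitrile and centrifuged. Feces were homogenized in water (1 mg/10 μl), mixed 1:1 with acetonitrile and centrifuged twice. Supernatants were analyzed by UPLC-TOFMS, with accurate mass (<10 ppm error) and MS/MS for identification.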

[2] = Drug level in wild type mouse feces treated with 50 mg/kg, po atazanavir by LC-MS/MS analysis; assay type: ADME, organism-based; design: dose 50 mg/kg, dosed compound name Azazanavir, route oral; settings: in vivo; method in brief: as §1
Liver microsome [3] = test: Drug metabolism in human liver microsomes treated with 50 uM atazanavir by LC-MS/MS analysis; assay type: ADME
Method in brief: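 Human liver microsomes (0.5 g protein/l) were incubated in PBS pH 7.4 with 50 μM substrate, in duplicate. After 5 min preincubation at 37°C, 1.0 mM NADPH (final) was added and the reaction ran 30 min with shaking; incubations without NADPH served as controls. Reactions were quenched with equal-volume acetonitrile, centrifuged and analyzed by UPLC-TOFMS.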

Cytochrome P450 3A4 [4] = target: T1, Cytochrome P450 3A4 (Homo sapiens, UniProt P08684); test: Drug metabolism assessed as human CYP3A4-mediated formation at 50 uM by UPLC-TOFMS system; assay type: ADME; settings: recombinant enzyme
Method in brief: (§2)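 Each cDNA-expressed human P450 (CYP1A2, 2A6, 2B6, 2C8, 2C9, 2C19, 2D6, 2E1, 3A4; 2 pmol), plus a control, was incubated in PBS pH 7.4 with 50 μM substrate. After 5 min preincubation at 37°C, 1.0 mM NADPH (final) was added and the reaction ran 30 min with shaking. Ketoconazole (10 μM) was co-incubated as a CYP3A inhibitor, and NADPH-free incubations served as controls. Reactions were quenched with acetonitrile, centrifuged and analyzed by UPLC-TOFMS.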

Cytochrome P450 2D6 = Cytochrome P450 2D6 (Homo sapiens, UniProt P10635); test: Drug level assessed as human CYP2D6-mediated compound formation treated with atazanavir at 50 uM by UPLC-TOFMS system; assay type: ADME; settings: recombinant enzyme; method in brief: as §2
[5] = Drug excretion in wildtype mouse urine assessed as ((S)-1-{(1S,2S)-1-Benzyl-2-hydroxy-3-[N'-((S)-2-methoxycarbonylamino-3,3-dimethyl-butyryl)-hydrazino propylcarbamoyl}-2,2-dimethyl-propyl)-carbamic acid methyl ester formation at 50 mg/kg, po by LC-MS/MS analysis; assay type: ADME, organism-based; design: dose 50 mg/kg, dosed compound name Azazanavir, route oral; settings: in vivo; method in brief: as §1
[6] = Drug excretion in wildtype mouse urine assessed as ((S)-1-{(1S,2S)-1-Benzyl-2-hydroxy-3-[N'-((S)-2-methoxycarbonylamino-3,3-dimethyl-butyryl)-N-(4-pyridin-2-yl-benzyl)-hydrazino]-propylcarbamoyl}-3-hydroxy-2,2-dimethyl-propyl)-carbamic acid methyl ester formation at 50 mg/kg, po by LC-MS/MS analysis; assay type: ADME, organism-based; design: dose 50 mg/kg, dosed compound name Azazanavir, route oral; settings: in vivo; method in brief: as §1
[7] = (§3) Drug excretion in wildtype mouse urine assessed as {(S)-3-Hydroxy-1-[N'-[(2S,3S)-2-hydroxy-3-((S)-4-hydroxy-2-methoxycarbonylamino-3,3-dimethyl-butyrylamino)-4-phenyl-butyl]-N'-(4-pyridin-2-yl-benzyl)-hydrazinocarbonyl]-2,2-dimethyl-propyl}-carbamic acid methyl ester formation at 50 mg/kg, po by LC-MS/MS analysis; assay type: ADME, organism-based; design: dose 50 mg/kg, dosed compound name Azazanavir, route oral; settings: in vivo; method in brief: as §1
[8] = (§4) Drug excretion in wildtype mouse urine assessed as ((S)-1-{(1S,2S)-1-Benzyl-2-hydroxy-3-[N'-((S)-2-methoxycarbonylamino-3,3-dimethyl-butyryl)-N-(4-pyridin-2-yl-benzyl)-hydrazino]-propylcarbamoyl}-3-hydroxy-2-hydroxymethyl-2-methyl-propyl)-carbamic acid methyl ester formation at 50 mg/kg, po by LC-MS/MS analysis; assay type: ADME, organism-based; design: dose 50 mg/kg, dosed compound name Azazanavir, route oral; settings: in vivo; method in brief: as §1
[9] = Drug excretion in wild type mouse urine assessed as methyl (S)-1-(2-((2S,3S)-3-((S)-2-amino-3,3-dimethylbutanamido)-2-hydroxy-4-phenylbutyl)-2-(4-(pyridin-2-yl)benzyl)hydrazinyl)-3,3-dimethyl-1-oxobutan-2-ylcarbamate formation at 50 mg/kg, po by LC-MS/MS analysis; assay type: ADME, organism-based; design: dose 50 mg/kg, dosed compound name Azazanavir, route oral; settings: in vivo; method in brief: as §1
[10] = Drug excretion in wild type mouse urine assessed as methyl (S)-1-((2S,3S)-4-(2-((S)-2-amino-3,3-dimethylbutanoyl)-1-(4-(pyridin-2-yl)benzyl)hydrazinyl)-3-hydroxy-1-phenylbutan-2-ylamino)-3,3-dimethyl-1-oxobutan-2-ylcarbamate formation at 50 mg/kg, po by LC-MS/MS analysis; assay type: ADME, organism-based; design: dose 50 mg/kg, dosed compound name Azazanavir, route oral; settings: in vivo; method in brief: as §1
[11] = Drug excretion in wild type mouse urine assessed as (S)-methyl 3,3-dimethyl-1-oxo-1-(2-(4-(pyridin-2-yl)benzyl)hydrazinyl)butan-2-ylcarbamate formation at 50 mg/kg, po by LC-MS/MS analysis; assay type: ADME, organism-based; design: dose 50 mg/kg, dosed compound name Azazanavir, route oral; settings: in vivo; method in brief: as §1
[12] = Drug excretion in wildtype mouse feces assessed as ((S)-1-{(1S,2S)-1-Benzyl-2-hydroxy-3-[N'-((S)-2-methoxycarbonylamino-3,3-dimethyl-butyryl)-hydrazino propylcarbamoyl}-2,2-dimethyl-propyl)-carbamic acid methyl ester formation at 50 mg/kg, po by LC-MS/MS analysis; assay type: ADME, organism-based; design: dose 50 mg/kg, dosed compound name Azazanavir, route oral; settings: in vivo; method in brief: as §1
[13] = Drug excretion in wildtype mouse feces assessed as ((S)-1-{(1S,2S)-1-Benzyl-2-hydroxy-3-[N'-((S)-2-methoxycarbonylamino-3,3-dimethyl-butyryl)-N-(4-pyridin-2-yl-benzyl)-hydrazino]-propylcarbamoyl}-3-hydroxy-2,2-dimethyl-propyl)-carbamic acid methyl ester formation at 50 mg/kg, po by LC-MS/MS analysis; assay type: ADME, organism-based; design: dose 50 mg/kg, dosed compound name Azazanavir, route oral; settings: in vivo; method in brief: as §1
[14] = as §3, with “feces” for “urine”; assay type: ADME, organism-based; design: dose 50 mg/kg, dosed compound name Azazanavir, route oral; settings: in vivo; method in brief: as §1
[15] = as §4, with “feces” for “urine”; assay type: ADME, organism-based; design: dose 50 mg/kg, dosed compound name Azazanavir, route oral; settings: in vivo; method in brief: as §1
[16] = Drug excretion in wild type mouse feces assessed as methyl (S)-1-(2-((2S,3S)-3-((S)-2-amino-3,3-dimethylbutanamido)-2-hydroxy-4-phenylbutyl)-2-(4-(pyridin-2-yl)benzyl)hydrazinyl)-3,3-dimethyl-1-oxobutan-2-ylcarbamate formation at 50 mg/kg, po by LC-MS/MS analysis; assay type: ADME, organism-based; design: dose 50 mg/kg, dosed compound name Azazanavir, route oral; settings: in vivo; method in brief: as §1
[17] = Drug excretion in wild type mouse feces assessed as methyl (S)-1-((2S,3S)-4-(2-((S)-2-amino-3,3-dimethylbutanoyl)-1-(4-(pyridin-2-yl)benzyl)hydrazinyl)-3-hydroxy-1-phenylbutan-2-ylamino)-3,3-dimethyl-1-oxobutan-2-ylcarbamate formation at 50 mg/kg, po by LC-MS/MS analysis; assay type: ADME, organism-based; design: dose 50 mg/kg, dosed compound name Azazanavir, route oral; settings: in vivo; method in brief: as §1
[18] = Drug excretion in wild type mouse assessed as (S)-methyl 3,3-dimethyl-1-oxo-1-(2-(4-(pyridin-2-yl)benzyl)hydrazinyl)butan-2-ylcarbamate formation at 50 mg/kg, po by LC-MS/MS analysis; assay type: ADME, organism-based; design: dose 50 mg/kg, dosed compound name Azazanavir, route oral; settings: in vivo; method in brief: as §1
Cytochrome P450 3A4 [19] = target: T1, Cytochrome P450 3A4; test: Drug level assessed as human CYP3A4-mediated (S)-methyl 3,3-dimethyl-1-oxo-1-(2-(4-(pyridin-2-yl)benzyl)hydrazinyl)butan-2-ylcarbamate formation treated with 50 uM atazanavir by UPLC-TOFMS system; assay type: ADME; settings: recombinant enzyme; method in brief: as §2
Liver microsome [20] = test: Drug metabolism in human liver microsomes assessed as (S)-methyl 3,3-dimethyl-1-oxo-1-(2-(4-(pyridin-2-yl)benzyl)hydrazinyl)butan-2-ylcarbamate formation at 50 uM by LC-MS/MS analysis; settings: in vitro
Liver microsome [21] = test: Drug metabolism in human liver microsomes assessed as methyl (S)-1-((2S,3S)-4-(2-((S)-2-amino-3,3-dimethylbutanoyl)-1-(4-(pyridin-2-yl)benzyl)hydrazinyl)-3-hydroxy-1-phenylbutan-2-ylamino)-3,3-dimethyl-1-oxobutan-2-ylcarbamate formation by LC-MS/MS analysis
Liver microsome [22] = test: Drug metabolism in human liver microsomes assessed as methyl (S)-1-(2-((2S,3S)-3-((S)-2-amino-3,3-dimethylbutanamido)-2-hydroxy-4-phenylbutyl)-2-(4-(pyridin-2-yl)benzyl)hydrazinyl)-3,3-dimethyl-1-oxobutan-2-ylcarbamate formation at 50 uM by LC-MS/MS analysis; settings: in vitro
Liver microsome [23] = test: Drug metabolism in human liver microsomes assessed as ((S)-1-{(1S,2S)-1-Benzyl-2-hydroxy-3-[N'-((S)-2-methoxycarbonylamino-3,3-dimethyl-butyryl)-hydrazino]-propylcarbamoyl}-2,2-dimethyl-propyl)-carbamic acid methyl ester formation at 50 uM by LC-MS/MS analysis; settings: in vitro
Liver microsome [24] = test: Drug metabolism in human liver microsomes assessed as ((S)-1-{(1S,2S)-1-Benzyl-2-hydroxy-3-[N'-((S)-2-methoxycarbonylamino-3,3-dimethyl-butyryl)-N-(4-pyridin-2-yl-benzyl)-hydrazino]-propylcarbamoyl}-3-hydroxy-2,2-dimethyl-propyl)-carbamic acid methyl ester formation at 50 uM by LC-MS/MS analysis; settings: in vitro
Liver microsome [25] = test: Drug metabolism in human liver microsomes assessed as ((S)-1-{(1S,2S)-1-Benzyl-2-hydroxy-3-[N'-((S)-2-methoxycarbonylamino-3,3-dimethyl-butyryl)-N-(4-pyridin-2-yl-benzyl)-hydrazino]-propylcarbamoyl}-3-hydroxy-2-hydroxymethyl-2-methyl-propyl)-carbamic acid methyl ester formation at 50 uM by LC-MS/MS analysis; settings: in vitro

T1 sequence (P08684 whole entry): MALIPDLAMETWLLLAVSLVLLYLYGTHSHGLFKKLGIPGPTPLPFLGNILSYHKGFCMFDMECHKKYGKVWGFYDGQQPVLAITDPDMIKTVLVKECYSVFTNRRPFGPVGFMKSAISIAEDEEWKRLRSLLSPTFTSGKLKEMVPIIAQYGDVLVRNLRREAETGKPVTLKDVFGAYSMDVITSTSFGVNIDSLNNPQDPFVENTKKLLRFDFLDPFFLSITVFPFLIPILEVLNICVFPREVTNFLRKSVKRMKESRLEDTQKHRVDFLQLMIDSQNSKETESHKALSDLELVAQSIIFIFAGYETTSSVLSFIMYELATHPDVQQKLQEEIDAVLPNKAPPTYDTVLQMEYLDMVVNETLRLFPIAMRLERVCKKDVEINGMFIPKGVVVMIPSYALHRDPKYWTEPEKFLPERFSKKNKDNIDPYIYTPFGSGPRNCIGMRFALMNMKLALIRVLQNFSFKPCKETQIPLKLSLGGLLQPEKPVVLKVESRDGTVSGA
Chain of Cytochrome P450 2D6 (P10635 whole entry): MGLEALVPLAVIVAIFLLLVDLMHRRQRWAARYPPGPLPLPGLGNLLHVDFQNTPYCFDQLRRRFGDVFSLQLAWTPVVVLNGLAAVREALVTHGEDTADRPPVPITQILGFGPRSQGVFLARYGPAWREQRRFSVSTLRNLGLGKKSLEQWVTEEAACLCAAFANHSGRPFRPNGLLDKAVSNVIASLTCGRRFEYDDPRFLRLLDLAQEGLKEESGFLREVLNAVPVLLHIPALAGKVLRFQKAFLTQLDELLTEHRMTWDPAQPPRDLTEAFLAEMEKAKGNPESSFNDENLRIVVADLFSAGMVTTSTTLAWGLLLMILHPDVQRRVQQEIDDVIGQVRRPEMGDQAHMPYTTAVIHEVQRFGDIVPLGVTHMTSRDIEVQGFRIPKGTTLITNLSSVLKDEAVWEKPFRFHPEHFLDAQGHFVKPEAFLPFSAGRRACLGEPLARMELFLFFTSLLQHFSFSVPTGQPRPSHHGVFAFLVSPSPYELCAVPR

SMILES: COC(=O)N[C@H](C(=O)N[C@@H](Cc1ccccc1)[C@@H](O)CN(Cc1ccc(-c2ccccn2)cc1)NC(=O)[C@@H](N)C(C)(C)C)C(C)(C)C
Compound recovery [1]: metabolite_detected | Compound recovery [2]: metabolite_detected | Compound recovery (Liver microsome [3]): metabolite_detected

SMILES: COC(=O)N[C@H](C(=O)N[C@@H](Cc1ccccc1)[C@@H](O)CN(Cc1ccc(-c2ccccn2)cc1)NC(=O)[C@@H](NC(=O)OC)C(C)(C)CO)C(C)(C)CO
Compound recovery [1]: metabolite_detected | Compound recovery [2]: metabolite_detected

SMILES: COC(=O)N[C@H](C(=O)NN(Cc1ccc(-c2ccccn2)cc1)C[C@H](O)[C@H](Cc1ccccc1)NC(=O)[C@@H](NC(=O)OC)C(C)(CO)CO)C(C)(C)C
Compound recovery [1]: metabolite_detected | Compound recovery [2]: metabolite_detected | Compound recovery (Liver microsome [3]): metabolite_detected

SMILES: COC(=O)N[C@H](C(=O)NNCc1ccc(-c2ccccn2)cc1)C(C)(C)C
Compound recovery [1]: metabolite_detected | Compound recovery [2]: metabolite_detected | Compound recovery (Liver microsome [3]): metabolite_detected

SMILES: COC(=O)N[C@H](C(=O)NN(Cc1ccc(-c2ccccn2)cc1)C[C@H](O)[C@H](Cc1ccccc1)NC(=O)[C@@H](N)C(C)(C)C)C(C)(C)C
Compound recovery [1]: metabolite_detected | Compound recovery [2]: metabolite_detected | Compound recovery (Liver microsome [3]): metabolite_detected

Next, values leading:

Compound recovery [1]: metabolite_detected | Compound recovery [2]: metabolite_detected | Compound recovery (Liver microsome [3]): metabolite_detected
SMILES: COC(=O)N[C@H](C(=O)NN(Cc1ccc(-c2ccccn2)cc1)C[C@H](O)[C@H](Cc1ccccc1)NC(=O)[C@@H](NC(=O)OC)C(C)(C)CO)C(C)(C)C

Compound recovery [1]: metabolite_detected | Compound recovery [2]: metabolite_detected | Compound recovery (Liver microsome [3]): metabolite_detected
SMILES: COC(=O)N[C@H](C(=O)N[C@@H](Cc1ccccc1)[C@@H](O)CNN)C(C)(C)C

Compound recovery [1]: metabolite_detected | Compound recovery [2]: metabolite_detected | Compound recovery (Liver microsome [3]): metabolite_detected | Compound recovery (Cytochrome P450 3A4 [4]): metabolite_detected | Compound recovery (Cytochrome P450 2D6): metabolite_detected
SMILES: COC(=O)N[C@H](C(=O)NNC[C@H](O)[C@H](Cc1ccccc1)NC(=O)[C@@H](NC(=O)OC)C(C)(C)C)C(C)(C)C

Compound recovery [2]: metabolite_detected
SMILES: COC(=O)N[C@H](C(=O)N[C@@H](Cc1ccccc1)[C@@H](O)C=O)C(C)(C)C

Compound recovery [5]: metabolite_detected | Compound recovery [6]: metabolite_detected | Compound recovery [7]: metabolite_detected | Compound recovery [8]: metabolite_detected | Compound recovery [9]: metabolite_detected | Compound recovery [10]: metabolite_detected | Compound recovery [11]: metabolite_detected | Compound recovery [12]: metabolite_detected | Compound recovery [13]: metabolite_detected | Compound recovery [14]: metabolite_detected | Compound recovery [15]: metabolite_detected | Compound recovery [16]: metabolite_detected | Compound recovery [17]: metabolite_detected | Compound recovery [18]: metabolite_detected | Compound recovery (Cytochrome P450 3A4 [19]): metabolite_detected | Compound recovery (Liver microsome [20]): metabolite_detected | Compound recovery (Liver microsome [21]): metabolite_detected | Compound recovery (Liver microsome [22]): metabolite_detected | Compound recovery (Liver microsome [23]): metabolite_detected | Compound recovery (Liver microsome [24]): metabolite_detected | Compound recovery (Liver microsome [25]): metabolite_detected
SMILES: COC(=O)N[C@H](C(=O)N[C@@H](Cc1ccccc1)[C@@H](O)CN(Cc1ccc(-c2ccccn2)cc1)NC(=O)[C@@H](NC(=O)OC)C(C)(C)C)C(C)(C)C [ATAZANAVIR]
